From publication PMC8861878 (The Journal of pharmacy and pharmacology, 2020)

Legend:
[1] = target: T1, UGT1A1 (Homo sapiens, UniProt P22309); assay type: in vitro ADME; conditions: β-estradiol 50 μM; individual HLM n = 9; Pearson; P = 0.014
T1 sequence (P22309 26-533): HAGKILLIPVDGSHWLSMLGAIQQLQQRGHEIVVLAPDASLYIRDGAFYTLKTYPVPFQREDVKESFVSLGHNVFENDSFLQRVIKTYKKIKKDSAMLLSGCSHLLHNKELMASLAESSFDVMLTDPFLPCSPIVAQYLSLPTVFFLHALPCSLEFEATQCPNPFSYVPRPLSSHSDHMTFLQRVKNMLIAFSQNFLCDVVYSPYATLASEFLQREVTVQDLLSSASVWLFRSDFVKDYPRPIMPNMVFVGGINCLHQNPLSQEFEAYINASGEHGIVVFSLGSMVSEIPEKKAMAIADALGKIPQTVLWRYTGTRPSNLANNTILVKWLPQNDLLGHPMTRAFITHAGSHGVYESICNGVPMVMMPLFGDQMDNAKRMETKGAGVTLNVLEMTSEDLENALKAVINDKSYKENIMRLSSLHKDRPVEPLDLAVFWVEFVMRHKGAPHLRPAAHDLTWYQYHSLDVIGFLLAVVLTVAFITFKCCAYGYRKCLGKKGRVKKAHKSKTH
In short: (§1)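 UDPGA-supplemented individual human liver microsomes (n = 9) in 100 μl Tris-HCl 50 mM pH 7.4 with alamethicin 22 μg/ml, D-saccharic-1,4-lactone 4.4 mM and UDPGA 3.5 mM. Incubated 37 °C for 60 min, stopped with ice-cold acetonitrile, centrifuged, supernatant analysed by UHPLC. Test compound glucuronidation rates correlated with probe glucuronidation across donors by Pearson analysis.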

[2] = target: T2, UGT1A9 (Homo sapiens, UniProt O60656); assay type: in vitro ADME; conditions: propofol 500 μM; individual HLM n = 9; Pearson; P = 0.016
T2 sequence (O60656 26-530): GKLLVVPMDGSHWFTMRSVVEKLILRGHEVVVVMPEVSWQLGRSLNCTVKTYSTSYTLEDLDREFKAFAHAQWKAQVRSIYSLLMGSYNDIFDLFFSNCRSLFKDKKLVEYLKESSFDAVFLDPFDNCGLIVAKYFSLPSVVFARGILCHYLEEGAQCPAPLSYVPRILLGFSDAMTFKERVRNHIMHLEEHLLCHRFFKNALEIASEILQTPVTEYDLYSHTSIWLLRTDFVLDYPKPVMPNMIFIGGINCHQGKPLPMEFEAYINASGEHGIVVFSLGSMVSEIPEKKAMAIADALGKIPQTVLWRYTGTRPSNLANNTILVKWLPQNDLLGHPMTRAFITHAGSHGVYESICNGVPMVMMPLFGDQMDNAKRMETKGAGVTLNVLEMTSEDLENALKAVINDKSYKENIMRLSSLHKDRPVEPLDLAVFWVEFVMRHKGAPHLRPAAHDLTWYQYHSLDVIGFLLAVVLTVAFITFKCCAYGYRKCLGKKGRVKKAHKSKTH
In short: as §1

[3] = substrate: CC(C)=CCc1c(O)ccc2c1O[C@H](c1ccc(O)cc1)CC2=O; experiment: not read; conditions: substrate inhibition model, pH 7.4, 37.0 °C
[4] = substrate: CC(C)=CCc1c(O)ccc2c1O[C@H](c1ccc(O)cc1)CC2=O; experiment: cells, lysate or membranes named; assay type: in vitro ADME, human; conditions: pH 7.4, 37.0 °C
[5] = other: formation of G1, substrate inhibition model
[6] = other: formation of G2, substrate inhibition model

How did the correlation factor r [1] turn out when `CC(C)=CCc1c(O[C@@H]2O[C@H](C(=O)O)[C@@H](O)[C@H](O)[C@H]2O)ccc2c1O[C@H](c1ccc(O)cc1)CC2=O` [G1, isobavachin-7-O-glucuronide] was run?
Its correlation factor r is 0.774.

And the correlation factor r [2]?
Its correlation factor r is 0.767.

B1: CYP1A2 (Homo sapiens) (protein)
chain: MALSQSVPFSATELLLASAIFCLVFWVLKGLRPRVPKGLKSPPEPWGWPLLGHVLTLGKNPHLALSRMSQRYGDVLQIRIGSTPVLVLSRLDTIRQALVRQGDDFKGRPDLYTSTLITDGQSLTFSTDSGPVWAARRRLAQNALNTFSIASDPASSSSCYLEEHVSKEAKALISRLQELMAGPGHFDPYNQVVVSVANVIGAMCFGQHFPESSDEMLSLVKNTHEFVETASSGNPLDFFPILRYLPNPALQRFKAFNQRFLWFLQKTVQEHYQDFDKNSVRDITGALFKHSKKGPRASGNLIPQEKIVNLVNDIFGAGFDTVTTAISWSLMYLVTKPEIQRKIQKELDTVIGRERRPRLSDRPQLPYLEAFILETFRHSSFLPFTIPHSTTRDTTLNGFYIPKKCCVFVNQWQVNHDPELWEDPSEFRPERFLTADGTAINKPLSEKMMLFGMGKRRCIGEVLAKWEIFLFLAILLQQLEFSVPPGVKVDLTPIYGLTMKHARCEHVQARLRFSIN
For B1, which K0.5 ([3]; other: formation of M1) is on record?
Its K0.5 is 5.08 ± 0.54 µM.

What about the Vmax ([3]; other: formation of M1) of the same molecule?
The Vmax was 0.000312 µmol/min/mg.

What about the Vmax/Km ([3]; other: formation of M1) of the same molecule?
Its Vmax/Km is 61.4 µL/min/mg.

And the K0.5 ([3]; other: formation of M3)?
Its K0.5 is 19.81 ± 9.47 µM.

And the Vmax ([3]; other: formation of M3)?
The Vmax was 0.000173 µmol/min/mg.

What about the Vmax/Km ([3]; other: formation of M3) of the same molecule?
The Vmax/Km was 8.75 µL/min/mg.

B2: UGT1A8 (Homo sapiens) (protein)
chain: GKLLVVPMDGSHWFTMQSVVEKLILRGHEVVVVMPEVSWQLGKSLNCTVKTYSTSYTLEDLDREFMDFADAQWKAQVRSLFSLFLSSSNGFFNLFFSHCRSLFNDRKLVEYLKESSFDAVFLDPFDACGLIVAKYFSLPSVVFARGIACHYLEEGAQCPAPLSYVPRILLGFSDAMTFKERVRNHIMHLEEHLFCQYFSKNALEIASEILQTPVTAYDLYSHTSIWLLRTDFVLDYPKPVMPNMIFIGGINCHQGKPLPMEFEAYINASGEHGIVVFSLGSMVSEIPEKKAMAIADALGKIPQTVLWRYTGTRPSNLANNTILVKWLPQNDLLGHPMTRAFITHAGSHGVYESICNGVPMVMMPLFGDQMDNAKRMETKGAGVTLNVLEMTSEDLENALKAVINDKSYKENIMRLSSLHKDRPVEPLDLAVFWVEFVMRHKGAPHLRPAAHDLTWYQYHSLDVIGFLLAVVLTVAFITFKCCAYGYRKCLGKKGRVKKAHKSKTH
B2 was tested. Which K0.5 [4, 5] did it give?
The K0.5 was 34.71 ± 6.45 µM.

B3: UGT1A6 (Homo sapiens) (protein)
chain: DKLLVVPQDGSHWLSMKDIVEVLSDRGHEIVVVVPEVNLLLKESKYYTRKIYPVPYDQEELKNRYQSFGNNHFAERSFLTAPQTEYRNNMIVIGLYFINCQSLLQDRDTLNFFKESKFDALFTDPALPCGVILAEYLGLPSVYLFRGFPCSLEHTFSRSPDPVSYIPRCYTKFSDHMTFSQRVANFLVNLLEPYLFYCLFSKYEELASAVLKRDVDIITLYQKVSVWLLRYDFVLEYPRPVMPNMVFIGGINCKKRKDLSQEFEAYINASGEHGIVVFSLGSMVSEIPEKKAMAIADALGKIPQTVLWRYTGTRPSNLANNTILVKWLPQNDLLGHPMTRAFITHAGSHGVYESICNGVPMVMMPLFGDQMDNAKRMETKGAGVTLNVLEMTSEDLENALKAVINDKSYKENIMRLSSLHKDRPVEPLDLAVFWVEFVMRHKGAPHLRPAAHDLTWYQYHSLDVIGFLLAVVLTVAFITFKCCAYGYRKCLGKKGRVKKAHKSKTH
B3 was tested. Which K0.5 [4, 5] did it give?
Its K0.5 is 67.66 ± 16.32 µM.

And the Vmax [4, 5]?
Its Vmax is 0.00382 µmol/min/mg.

What about the Vmax/Km [4, 5] of the same molecule?
Its Vmax/Km is 56.5 µL/min/mg.

What about the K0.5 [4, 6] of the same molecule?
The K0.5 was 31.85 ± 6.28 µM.

And the Vmax [4, 6]?
The Vmax was 0.000342 µmol/min/mg.

And the Vmax/Km [4, 6]?
The Vmax/Km was 10.7 µL/min/mg.

B4: UGT2B4 (Homo sapiens) (protein)
chain: GKVLVWPTEFSHWMNIKTILDELVQRGHEVTVLASSASISFDPNSPSTLKFEVYPVSLTKTEFEDIIKQLVKRWAELPKDTFWSYFSQVQEIMWTFNDILRKFCKDIVSNKKLMKKLQESRFDVVLADAVFPFGELLAELLKIPFVYSLRFSPGYAIEKHSGGLLFPPSYVPVVMSELSDQMTFIERVKNMIYVLYFEFWFQIFDMKKWDQFYSEVLGRPTTLSETMAKADIWLIRNYWDFQFPHPLLPNVEFVGGLHCKPAKPLPKEMEEFVQSSGENGVVVFSLGSMVSNTSEERANVIASALAKIPQKVLWRFDGNKPDTLGLNTRLYKWIPQNDLLGHPKTRAFITHGGANGIYEAIYHGIPMVGVPLFADQPDNIAHMKAKGAAVSLDFHTMSSTDLLNALKTVINDPLYKENAMKLSRIHHDQPVKPLDRAVFWIEFVMRHKGAKHLRVAAHDLTWFQYHSLDVTGFLLACVATVIFIITKCLFCVWKFVRTGKKGKRD
For B4, which K0.5 ([4]; other: formation of G1, Michaelis–Menten model) is on record?
The K0.5 was 2.66 ± 0.28 µM.

B5: CYP2C19 (Homo sapiens) (protein)
chain: MDPFVVLVLCLSCLLLLSIWRQSSGRGKLPPGPTPLPVIGNILQIDIKDVSKSLTNLSKIYGPVFTLYFGLERMVVLHGYEVVKEALIDLGEEFSGRGHFPLAERANRGFGIVFSNGKRWKEIRRFSLMTLRNFGMGKRSIEDRVQEEARCLVEELRKTKASPCDPTFILGCAPCNVICSIIFQKRFDYKDQQFLNLMEKLNENIRIVSTPWIQICNNFPTIIDYFPGTHNKLLKNLAFMESDILEKVKEHQESMDINNPRDFIDCFLIKMEKEKQNQQSEFTIENLVITAADLLGAGTETTSTTLRYALLLLLKHPEVTAKVQEEIERVIGRNRSPCMQDRGHMPYTDAVVHEVQRYIDLIPTSLPHAVTCDVKFRNYLIPKGTTILTSLTSVLHDNKEFPNPEMFDPRHFLDEGGNFKKSNYFMPFSAGKRICVGEGLARMELFLFLTFILQNFNLKSLIDPKDLDTTPVVNGFASVPPFYQLCFIPV
For B5, which K0.5 ([3]; other: formation of M1) is on record?
The K0.5 was 56.54 ± 16.3 µM.

And the Vmax ([3]; other: formation of M1)?
Its Vmax is 0.00252 µmol/min/mg.

And the Vmax/Km ([3]; other: formation of M1)?
The Vmax/Km was 44.5 µL/min/mg.

And the K0.5 ([3]; other: formation of M3)?
Its K0.5 is 16.81 ± 5.02 µM.

What about the Vmax ([3]; other: formation of M3) of the same molecule?
The Vmax was 0.0013 µmol/min/mg.

And the Vmax/Km ([3]; other: formation of M3)?
Its Vmax/Km is 77.3 µL/min/mg.

B6: UGT1A9 (Homo sapiens) (protein)
chain: GKLLVVPMDGSHWFTMRSVVEKLILRGHEVVVVMPEVSWQLGRSLNCTVKTYSTSYTLEDLDREFKAFAHAQWKAQVRSIYSLLMGSYNDIFDLFFSNCRSLFKDKKLVEYLKESSFDAVFLDPFDNCGLIVAKYFSLPSVVFARGILCHYLEEGAQCPAPLSYVPRILLGFSDAMTFKERVRNHIMHLEEHLLCHRFFKNALEIASEILQTPVTEYDLYSHTSIWLLRTDFVLDYPKPVMPNMIFIGGINCHQGKPLPMEFEAYINASGEHGIVVFSLGSMVSEIPEKKAMAIADALGKIPQTVLWRYTGTRPSNLANNTILVKWLPQNDLLGHPMTRAFITHAGSHGVYESICNGVPMVMMPLFGDQMDNAKRMETKGAGVTLNVLEMTSEDLENALKAVINDKSYKENIMRLSSLHKDRPVEPLDLAVFWVEFVMRHKGAPHLRPAAHDLTWYQYHSLDVIGFLLAVVLTVAFITFKCCAYGYRKCLGKKGRVKKAHKSKTH
For B6, which K0.5 [4, 5] is on record?
Its K0.5 is 15.63 ± 3.12 µM.

B7: UGT1A7 (Homo sapiens) (protein)
chain: GKLLVVPMDGSHWFTMQSVVEKLILRGHEVVVVMPEVSWQLGRSLNCTVKTYSTSYTLEDQDREFMVFADARWTAPLRSAFSLLTSSSNGIFDLFFSNCRSLFNDRKLVEYLKESCFDAVFLDPFDACGLIVAKYFSLPSVVFARGIFCHYLEEGAQCPAPLSYVPRLLLGFSDAMTFKERVWNHIMHLEEHLFCPYFFKNVLEIASEILQTPVTAYDLYSHTSIWLLRTDFVLEYPKPVMPNMIFIGGINCHQGKPVPMEFEAYINASGEHGIVVFSLGSMVSEIPEKKAMAIADALGKIPQTVLWRYTGTRPSNLANNTILVKWLPQNDLLGHPMTRAFITHAGSHGVYESICNGVPMVMMPLFGDQMDNAKRMETKGAGVTLNVLEMTSEDLENALKAVINDKSYKENIMRLSSLHKDRPVEPLDLAVFWVEFVMRHKGAPHLRPAAHDLTWYQYHSLDVIGFLLAVVLTVAFITFKCCAYGYRKCLGKKGRVKKAHKSKTH
How did the K0.5 [4, 5] turn out when B7 was run?
Its K0.5 is 32.91 ± 5.76 µM.

B8: UGT1A1 (Homo sapiens) (protein)
chain: HAGKILLIPVDGSHWLSMLGAIQQLQQRGHEIVVLAPDASLYIRDGAFYTLKTYPVPFQREDVKESFVSLGHNVFENDSFLQRVIKTYKKIKKDSAMLLSGCSHLLHNKELMASLAESSFDVMLTDPFLPCSPIVAQYLSLPTVFFLHALPCSLEFEATQCPNPFSYVPRPLSSHSDHMTFLQRVKNMLIAFSQNFLCDVVYSPYATLASEFLQREVTVQDLLSSASVWLFRSDFVKDYPRPIMPNMVFVGGINCLHQNPLSQEFEAYINASGEHGIVVFSLGSMVSEIPEKKAMAIADALGKIPQTVLWRYTGTRPSNLANNTILVKWLPQNDLLGHPMTRAFITHAGSHGVYESICNGVPMVMMPLFGDQMDNAKRMETKGAGVTLNVLEMTSEDLENALKAVINDKSYKENIMRLSSLHKDRPVEPLDLAVFWVEFVMRHKGAPHLRPAAHDLTWYQYHSLDVIGFLLAVVLTVAFITFKCCAYGYRKCLGKKGRVKKAHKSKTH
With B8 as the molecule, how does the K0.5 [4, 5] read?
The K0.5 was 41.84 ± 8.25 µM.
